Bioassay records deposited in PubChem by several laboratories.
Most compounds without a hit are left out; they make up all but 3.3% or so of the library.
FXN GAA850 act: activators of GAA850 frataxin (FXN) promoter | HEK293 lucGAA850 FXN promoter luciferase reporter, 24 h; percent of 10 µM SAHA response | activation, % at 6 µM | hit rate 0.56% among 360,000 | AID 540364;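 active = activation above the average of all compounds screened plus 3 SD, cutoff fixed separately per campaign, cut at about 7.5% in these data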
ABCB6 inh 2: human ABCB6 transporter inhibition; Q9NP58; K562-ABCB6 porphyrin accumulation, flow cytometry, 1 h; stronger effect = lower value; fluorescence ratio to DMSO, % at 10 µM; hit rate 0.19% among 360,000; AID 602162;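 active = fluorescence ratio to DMSO below 75%, the collection mean minus 3 SD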;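 note: signal is porphyrin accumulated inside mitochondria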
STAT3 act: STAT3 signaling activation; U3A cells, IL-6 STAT3-luciferase reporter, luminescence; 100% = signal with IL-6 EC80 alone; activation (% of control), % at 5.6 µM; hit rate 0.91% among 190,000; AID 871;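 active = activation above the screen-wide mean of compound activation plus 3 SD, cut at about 130% in these data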
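Test system: Human STAT1-deficient U3A cells with stable STAT3-luciferase reporter | Also added: Interleukin-6, 33 ng/mL | Timing: Compound pre-incubation 1 h before IL-6, then 6 h stimulation at 37 °C | Technique: Luciferase reporter luminescence | Read-out: Percent of IL-6-only median luminescence | Benchmarks: IL-6-only wells as 100% reference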
AHR act: activates the human aryl hydrocarbon receptor; P35869; AHR-responsive luciferase reporter cells, luminescence; activation, % at 5 µM; hit rate 2.5% among 320,000; AID 2796; in the data active = activation above about 47%
Target sequence (P35869 whole entry, looked up): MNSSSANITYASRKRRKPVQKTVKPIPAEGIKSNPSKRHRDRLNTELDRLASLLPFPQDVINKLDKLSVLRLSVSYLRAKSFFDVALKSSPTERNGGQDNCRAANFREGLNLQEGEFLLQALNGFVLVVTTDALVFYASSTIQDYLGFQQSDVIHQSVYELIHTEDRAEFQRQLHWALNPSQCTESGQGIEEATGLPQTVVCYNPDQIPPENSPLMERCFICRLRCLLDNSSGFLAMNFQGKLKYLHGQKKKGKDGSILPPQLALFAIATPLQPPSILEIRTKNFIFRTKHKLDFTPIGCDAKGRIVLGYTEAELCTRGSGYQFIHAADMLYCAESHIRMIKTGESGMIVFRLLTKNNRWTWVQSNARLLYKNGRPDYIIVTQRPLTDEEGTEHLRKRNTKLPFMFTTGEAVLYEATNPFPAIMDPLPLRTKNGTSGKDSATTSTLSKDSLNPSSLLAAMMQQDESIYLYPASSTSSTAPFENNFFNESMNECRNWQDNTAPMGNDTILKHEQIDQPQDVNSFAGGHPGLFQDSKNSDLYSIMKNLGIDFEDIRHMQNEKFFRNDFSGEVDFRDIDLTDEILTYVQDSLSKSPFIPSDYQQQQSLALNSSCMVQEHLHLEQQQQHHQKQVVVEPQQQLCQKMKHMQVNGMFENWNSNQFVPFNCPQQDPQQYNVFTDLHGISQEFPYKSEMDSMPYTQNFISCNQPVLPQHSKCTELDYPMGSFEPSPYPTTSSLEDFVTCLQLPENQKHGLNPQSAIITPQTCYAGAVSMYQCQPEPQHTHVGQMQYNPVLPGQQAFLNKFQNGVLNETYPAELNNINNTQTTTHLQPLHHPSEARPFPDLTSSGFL
Of the large screens only hits and unclear results are named; the others gave an inactive call.

O=C(Nc1cnc2ccccc2c1)c1ccncc1	none
COc1ccnc2c1c(=O)n(Cc1ccc(Cl)cc1)c(=O)n2C	none (no result: STAT3 act)
Cc1cc(C)c2nc3sc(C(=O)N4CCOCC4)c(N)c3cc2c1	AHR act 72 (no result: STAT3 act)
COC(=O)c1ccc2nc(-c3ccc(F)cc3)c(Cc3ccccc3C(F)(F)F)n2c1	none (no result: FXN GAA850 act, STAT3 act, AHR act)
Cc1ccc(C(=O)Cn2c(C(=O)O)cc3ccccc32)cc1	AHR act 59 (no result: STAT3 act)
Cc1ccc(-c2ccc(/C=C(\C#N)C(N)=S)n2C)cc1	AHR act 79 (no result: STAT3 act)
CCCc1c(C(=O)Nc2ccc(OC)cc2)cnn1-c1ccccc1	AHR act 72.6 (no result: STAT3 act)
O=S(=O)(c1ccccc1)N1CCn2c(nc3ccccc32)C1	none
Cc1ccc(-c2nc3ccccc3o2)cc1NC(=S)NC(=O)c1cccs1	none
O=C(Nc1ccc(Cl)cc1)c1csc(-c2ccncc2)n1	AHR act 54.4
COc1ccc(-n2ncc3c2CC(C)(C)CC3NC(=O)CCCN2CCCC2=O)cc1 (stereo not given)	none (no result: STAT3 act)
CCC(CNc1cc(OC)cc2cccnc12)NC1CCCCC1 (stereo not given)	AHR act 48.5 (no result: STAT3 act)
O=C(O)c1ccccc1C(=O)NNc1ccc(Cl)cc1	none
COc1ccc(/C=N/NC(=O)c2nnn(-c3nonc3N)c2-c2cccs2)c(OC)c1	none (no result: STAT3 act)
Cc1cc(C)n(C(=O)/C=C/c2cccs2)n1	none (no result: STAT3 act)
O=C(CSc1nnc(NC(=O)c2ccccc2)s1)NCc1ccco1	none (no result: STAT3 act)
N#C/C(=C/c1ccc(Sc2nc3ccccc3[nH]2)o1)c1cccc(F)c1	none
NC(=O)c1c(NC(=O)c2ccc(N3C(=O)CCC3=O)cc2)sc2c1CCCC2	none (no result: STAT3 act)
CCOC(=O)CC(=O)Nc1ccc(C)cc1	none
N#C/C(=C(/O)COC(=O)c1ccc(C#N)cc1)c1nc2ccccc2s1	AHR act 122
COc1ccc(/C=N/N(C(C)=O)c2nc(-c3ccc(C)cc3)cs2)cc1	none
COc1ccccc1NC(=O)Cn1ncc2c1-c1ccccc1OC2	AHR act 58.5
CCCCn1c(=O)[nH]c(=O)c2c1nc(-c1cc(Br)c(OCC)c(OC)c1)n2C	none (no result: STAT3 act)
Cn1cccc1/C=N/N1CCN(c2ccccc2)CC1	none
CC(C)OC(=O)N(C)C[C@@H]1OCc2cnnn2CCCC(=O)N([C@H](C)CO)C[C@@H]1C	none (no result: STAT3 act, AHR act)
Clc1ccc(Nc2ncnc3ccc(Br)cc23)cc1	AHR act 67.2
Cc1ccc(S(=O)(=O)N2[C@@H](c3cccc(Cl)c3)C(C(=O)O)=CC[C@H]2c2cccs2)cc1	none (no result: STAT3 act)
CC1CCc2sc(C(=O)N/N=C/c3ccc([N+](=O)[O-])cc3)cc2C1 (stereo not given)	AHR act 65.5
C/C(=N\NC(=O)C(O)(c1ccccc1)c1ccccc1)c1ccc(C)o1	none
O=C(CSc1nc2[nH]ncc2c(=O)[nH]1)NCCc1ccccc1	AHR act 78
Cc1[nH]nc(N)c1N=Nc1ccc(Br)cc1	AHR act 68 (no result: FXN GAA850 act, ABCB6 inh 2)
COc1ccc(CCN2C(=O)CS/C2=N\NC(=O)c2cccs2)cc1OC	AHR act 69.1
COc1ccc(C(=O)CSc2nnc(NC(=O)C3CC(=O)N(c4ccccc4C)C3)s2)cc1 (stereo not given)	none
CCOC(=O)Nc1sc(C)c(C)c1C(=O)OCC	none
CCCCS(=O)(=O)/C=C\C1C2C=CC(C2)C1S(=O)(=O)CCCC (stereo not given)	none
N#Cc1cc(-c2ccccc2)nnc1Oc1ccccc1Cl	none
CCOC(=O)Cc1cnc(NC(=O)CSc2nc(N)cc(N)n2)s1	none
O=C1Nc2c(ccc(Cl)c2Cl)C(=O)C1(F)c1ccccc1 (stereo not given)	AHR act 92.3 (no result: STAT3 act)
Cc1cc(C)n(-c2nc(NCCO)c3c4c(sc3n2)CCCC4)n1	AHR act 47.1
Nc1ccccc1-c1nc2ccccc2[nH]1	AHR act 55
COc1cccc(C(=O)Cn2c(=N)n(C)c3ccccc32)c1	AHR act 52
COc1ccc2nc(NCCCNC(=O)c3cc(OC)c(OC)c(OC)c3)c(C#N)cc2c1	none
CN(CCC#N)C(=O)COC(=O)[C@H](Cc1ccccc1)N1C(=O)c2ccccc2C1=O	AHR act 53.6 (no result: STAT3 act)
CC1(C(=O)NCC2CC2)Cc2c(-c3ccccc3)ccnc2O1 (stereo not given)	none (no result: STAT3 act, AHR act)
Cc1cc(C)c(NC(=O)Nc2ccc3c(c2)OCO3)c(C)c1	AHR act 51.1 (no result: STAT3 act)
CCOC(=O)c1cnn(-c2ccccc2)c1-n1cccc1C(=O)C(=O)Nc1ccc(F)cc1	none
CCn1c(NCc2c[nH]c3ccccc23)nc2ccccc21	AHR act 48.4
O=C(O)Cn1c(O)c(C2=c3ccccc3=NC2=O)sc1=O	none (no result: STAT3 act)
Oc1ccc(C=Nc2ccccc2-c2nc3ccccc3[nH]2)cc1	AHR act 74
c1csc(CNCCCN2CCOCC2)c1	none
COc1cc(-c2noc(-c3cccs3)n2)cc(OC)c1OC	AHR act 47.7
Cc1ccc2cccc(OCc3ccc(Br)cc3)c2n1	AHR act 72.9 (no result: STAT3 act)
COCc1ccc(-c2c(-c3ccccc3OC)sc3cc4c(cc23)OCO4)cc1	AHR act 51.1 (no result: STAT3 act)
N#C/C(=N\Nc1ccc(Br)cc1)C(=N)N1CCOCC1	AHR act 55.9
Cc1ccc(S(=O)(=O)N2c3ccccc3NC(=O)CC2C)cc1 (stereo not given)	none
COc1ccc(Cc2nc3ccccc3c(=O)n2N)cc1OC	none (no result: STAT3 act)
CC(C)Cn1c(N)c(C(=O)COC(=O)c2cccn2C)c(=O)n(C)c1=O	none (no result: STAT3 act)
CCn1c(/C=C2/C(=O)N(C)c3ccccc32)nc2ccccc2c1=O	none
COc1ccc(NC(=O)C2CC(=O)OC2c2ccccc2)cc1 (stereo not given)	none
Nc1ccccc1SCc1c(Cl)cccc1Cl	AHR act 50 (no result: STAT3 act)
CC1(C)C/C(=N\NC(=S)Nc2ccccc2F)c2cc(O)ccc2O1	AHR act 60
c1ccc(-c2nc(-c3cccs3)[nH]c2-c2ccccc2)cc1	none
CCOc1ccccc1C(=O)NCCNC(=O)c1ccccc1OCC	none (no result: STAT3 act)
Cc1cccc(N/C(N)=N/c2nc(C(F)(F)F)cc(C(F)(F)F)n2)c1	AHR act 68.5
O=[N+]([O-])c1ccc(NN=Cc2cccc([N+](=O)[O-])c2)cc1	none (no result: STAT3 act, AHR act)
Nc1ccc(NC(=O)c2cccc(C(=O)Nc3ccc(N)cc3Cl)c2)c(Cl)c1	none (no result: STAT3 act)
CCCCC(=O)Nc1ccc(NC(=O)c2ccc(C)c([N+](=O)[O-])c2)cc1OC	AHR act 72
CC1CCN(C(=O)C2Cc3ccccc3CN2S(=O)(=O)c2ccc(F)cc2)CC1 (stereo not given)	FXN GAA850 act 10.8
COC(=O)/C(=C/c1c[nH]c2ccccc12)[N+](=O)[O-]	STAT3 act 134
C=CCNC(=S)NC(=O)c1oc2ccccc2c1C	AHR act 66.3
C=CCNC(=O)c1onc(CCl)c1C(=O)OC	none
O=C/C(=C\Nc1ccccn1)c1nc2cc(Cl)ccc2o1	STAT3 act 135
CCOc1nc(C)ccc1-c1noc(-c2ccccc2OC)n1	AHR act 50
